In ChEMBL document CHEMBL1133678, “Synthesis of new indeno[1,2-c]isoquinolines: cytotoxic non-camptothecin topoisomerase I inhibitors” (2000):

Assays:
[1] = test system: Panel (Carcinoma cell lines); experiment: Mean graph midpoint for growth inhibition of all human cancer cell lines; type: functional; design: unit: µM
Summary of the method: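 Mean graph midpoint across all cell lines successfully tested in the roughly 55-line human cancer panel. Each line's GI50 is the 50% growth-inhibition concentration, tested over 10^-4 to 10^-8 M. Out-of-range values were set to 10^-8 M or 10^-4 M before averaging.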

OVCAR-3 = experiment: Antiproliferative activity was determined for 50% growth inhibition against human ovarian OVCAR-3 cell line; type: functional
Summary of the method: (§1)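 Human cancer cell lines from the roughly 55-line panel. GI50 is the concentration giving 50% growth inhibition. The test range was 10^-4 to 10^-8 M. Values outside the range were set to the minimum (10^-8 M) or the maximum (10^-4 M).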

UACC-62 = experiment: Antiproliferative activity was determined for 50% growth inhibition against human melanoma UACC-62 cell line; type: functional; conditions: Homo sapiens, UACC-62; summary of the method: as §1
HOP-62 = experiment: Antiproliferative activity was determined for 50% growth inhibition against human lung HOP-62 cell line; type: functional; conditions: Homo sapiens, HOP-62; summary of the method: as §1
MDA-MB-435 = experiment: Antiproliferative activity was determined for 50% growth inhibition against human breast MDA-MB-435 cell line; type: functional; conditions: Homo sapiens, MDA-MB-435; summary of the method: as §1
HCT-116 = experiment: Antiproliferative activity was determined for 50% growth inhibition against human colon HCT116 cell line; type: functional; conditions: Homo sapiens, HCT-116; summary of the method: as §1
SF-539 = experiment: Antiproliferative activity was determined for 50% growth inhibition against human CNS SF-539 cell line; type: functional; summary of the method: as §1
SN12C = experiment: Antiproliferative activity was determined for 50% growth inhibition against human renal SN12C cell line; type: functional; conditions: Homo sapiens, SN12C; summary of the method: as §1
DU-145 [2] = experiment: Antiproliferative activity was determined for 50% growth inhibition against human Prostate c; type: functional; conditions: DU-145, Prostate gland; summary of the method: as §1
[3] = target: T1, DNA topoisomerase 1 (Homo sapiens) (UniProt P11387); experiment: Inhibitory activity of compound against human recombinant DNA topoisomerase I mediated DNA cleavage; Weak activity
T1 sequence (whole entry): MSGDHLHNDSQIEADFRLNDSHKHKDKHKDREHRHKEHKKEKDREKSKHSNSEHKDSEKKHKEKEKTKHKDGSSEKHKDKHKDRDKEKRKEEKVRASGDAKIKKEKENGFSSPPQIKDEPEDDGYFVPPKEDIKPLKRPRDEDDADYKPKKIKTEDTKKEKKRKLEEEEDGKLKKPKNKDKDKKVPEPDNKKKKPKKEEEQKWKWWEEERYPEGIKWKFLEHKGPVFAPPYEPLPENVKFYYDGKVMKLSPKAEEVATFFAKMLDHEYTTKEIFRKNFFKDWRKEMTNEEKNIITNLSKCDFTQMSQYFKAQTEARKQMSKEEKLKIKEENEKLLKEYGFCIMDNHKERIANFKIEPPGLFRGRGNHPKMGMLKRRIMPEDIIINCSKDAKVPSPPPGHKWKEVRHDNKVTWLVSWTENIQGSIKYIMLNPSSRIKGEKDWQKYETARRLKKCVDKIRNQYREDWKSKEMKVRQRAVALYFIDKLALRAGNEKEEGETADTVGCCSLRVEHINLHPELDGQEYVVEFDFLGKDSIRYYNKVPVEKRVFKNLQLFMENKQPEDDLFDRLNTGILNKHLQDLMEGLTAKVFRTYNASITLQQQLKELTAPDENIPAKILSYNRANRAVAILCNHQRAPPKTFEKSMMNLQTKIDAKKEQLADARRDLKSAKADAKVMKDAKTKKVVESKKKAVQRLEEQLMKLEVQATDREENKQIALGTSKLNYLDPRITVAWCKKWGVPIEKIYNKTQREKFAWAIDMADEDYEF

DU-145 [4] = experiment: Antiproliferative activity was determined for 50% growth inhibition against human Prostate DU-145 cell line; type: functional; conditions: Homo sapiens, DU-145; summary of the method: as §1

| Structure (SMILES) | MGM [1] | GI50 (OVCAR-3) | GI50 (UACC-62) | GI50 (HOP-62) | GI50 (MDA-MB-435) | GI50 (HCT-116) | GI50 (SF-539) | GI50 (SN12C) | GI50 (DU-145 [2]) | GI50 (OVCAR-3; Homo sapiens, OVCAR-3) | Activity [3] | GI50 (SF-539; Homo sapiens, SF-539) | GI50 (DU-145 [4]) |
| --- | --- | --- | --- | --- | --- | --- | --- | --- | --- | --- | --- | --- | --- |
| COc1cc2c3c(n(CCCNCCO)c(=O)c2cc1OC)-c1cc2c(cc1C3=O)OCO2.Cl | 0.11 | 350 nM | 30 nM | 20 nM | 790 nM | 100 nM | 40 nM | < 10 nM | < 10 nM | – | – | – | – |
| O=C1c2ccccc2-c2c1c1ccccc1c(=O)n2CCCl | 4.37 | – | 8080 nM | 3810 nM | 3700 nM | 3860 nM | – | 4390 nM | – | 5870 nM | Weak activity | 2480 nM | 3500 nM |
